Assay outcomes (PubChem)
Sampled rows, rich in hits. Any-hit rate of the full collection: about 1%.
RAD54 inh = blocks human RAD54 Holliday junction branch migration; FAM/BHQ fluorescence; inhibition, % at 10.4 µM; 360,000 compounds, 0.14% hits;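 active = mean normalized replicate activity at least 40 and at least half of replicates scoring 40 or more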;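 note: 0% = median of neutral control wells and 100% = median of positive control wells; inhibitors cause a drop in the FAM fluorescence signal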
CAL PDZ FP-1 = CAL PDZ (human) peptide binding inhibition | purified CAL PDZ, TMR-peptide fluorescence polarization, 1 h | inhibition, % at 24.9 µM | 300,000 compounds, 0.92% hits;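 active = mean inhibition of at least 30% with at least half of replicates also reaching 30%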;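 note: 0% = DMSO neutral control and 100% = excess unlabeled competitor peptide PRC23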
CAL PDZ FP-2 = inhibitors of human CAL PDZ peptide binding; purified CAL PDZ, TMR-peptide fluorescence polarization, 1 h; inhibition, % at 20 µM; 330,000 compounds, 0.02% hits; AID 504414;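 active = highest replicate inhibition of at least 40%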;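 note: plate controls were DMSO neutral control wells for no effect and unlabeled competitor peptide control wells for full effect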
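Material – purified CerCALP PDZ construct · Detection – FP readout, S and P plane fluorescence · Measure – percent inhibition from loss of millipolarization · Controls – unlabelled peptide for full inhibition, DMSO wells as neutral · Probe or stimulus – TMR-labelled reporter peptide T*-PRC34 bound in PDZ groove · Times – 1 h at RT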
PDI turbidity = inhibitors of human protein disulfide isomerase. P07237. inhibition, % at 10 µM. PDI insulin aggregation turbidity, A650, 90 min. 350,000 compounds, 0.052% hits;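 active = mean inhibition across replicates of 30% or more, whatever share of single replicates reach that level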
ERp5 block = ERp5 (human) disulfide isomerase inhibition | ERp5 insulin aggregation, absorbance 650 nm, 90 min | inhibition, % at 9.99 µM | AID 651711 | Q15084 | 350,000 compounds, 0.05% hits;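 active = mean replicate inhibition above about 25%, with every replicate also reaching it, limit read from the data, passing the limit was not always enough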
Target sequence (Q15084 whole entry, looked up): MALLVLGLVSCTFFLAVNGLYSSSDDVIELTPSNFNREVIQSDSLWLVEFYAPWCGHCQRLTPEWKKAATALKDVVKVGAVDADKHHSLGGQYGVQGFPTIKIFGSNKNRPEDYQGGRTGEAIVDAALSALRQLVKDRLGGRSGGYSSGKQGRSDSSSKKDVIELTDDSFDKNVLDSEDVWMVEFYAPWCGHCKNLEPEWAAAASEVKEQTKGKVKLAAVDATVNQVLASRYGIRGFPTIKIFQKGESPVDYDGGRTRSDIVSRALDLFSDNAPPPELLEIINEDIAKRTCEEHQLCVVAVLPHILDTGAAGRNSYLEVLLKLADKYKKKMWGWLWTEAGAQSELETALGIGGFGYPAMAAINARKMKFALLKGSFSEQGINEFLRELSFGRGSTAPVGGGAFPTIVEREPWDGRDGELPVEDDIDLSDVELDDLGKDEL
RAD52 inh = RAD52 (human) annealing inhibition | inhibition, % at 18.7 µM | P43351 | AID 651710 | 360,000 compounds, 0.46% hits | recombinant RAD52 DNA annealing, FRET fluorescence;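 active = every replicate showing at least 50% inhibition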
* marks the source's active call; other numbers are inactive results; x = not tested or not shown; + = active, no number; ! = a repeat was not active.

SMILES	RAD54 inh	CAL PDZ FP-1	CAL PDZ FP-2	PDI turbidity	ERp5 block	RAD52 inh
O=S(=O)(c1ccccc1F)N1[C@@H]2CNC[C@H]1C2c1ccc(/C=C/c2ccccc2)cc1 (some centres undefined)	x	x	x	x	0.3	51.9*!
O=C(/C(N=Nc1cccc(C(F)(F)F)c1)=C(/O)c1cccs1)C(F)(F)F	x	68.3*	1.1	2.7	x	-2.8
CC(C)n1cc(/C=N/Nc2ccc(C(=O)O)cc2)c2ccccc21	-7.3	71.4*	0.2	-1.6	-8.9	-16.1
Nc1ccc(Br)c2cccnc12	x	-1.0	-1.3	-2.3	-1.8	5.7
COc1cc(/C=N/NC(=O)c2ccc(CN3C(=O)c4cccc5cccc3c45)cc2)cc(OC)c1O	-1.6	49.8*	6.1	-1.4	7.2	-8.0
CCOCCn1c(=O)c2c(nc3n2CCN3c2ccc(C)cc2)n(C)c1=O	-5.2	77.1*	0.1	10.2	-2.7	-6.9
COc1ccc(NC(=O)Nc2cccc3c2O[C@@H](CN(C)Cc2ccc(C(F)(F)F)cc2)[C@@H](C)CN([C@@H](C)CO)C3=O)cc1	-4.2	x	x	x	-2.2	87.3*
CC1CCCCN1CCCNC(=O)c1c(O)nc2ccccn2c1=O (centres undefined)	5.3	4.9	0.5	3.3	4.9	-6.5
COC(=O)N/N=C/c1cn(Cc2ccccc2F)c2ccccc12	-5.9	0.6	0.2	2.7	0.9	-13.9
CCCN(C)C[C@@H]1Oc2cc(C#Cc3ccccc3OC)ccc2S(=O)(=O)N([C@H](C)CO)C[C@@H]1C	-4.4	x	x	x	4.7	-8.6
Cc1cc2oc(C(=O)Nc3ccc(S(=O)(=O)Nc4ncccn4)cc3)cc(=O)c2cc1Cl	-0.7	90.0*	-0.9	-1.1	0.8	-12.6
Cc1ccc2nc(NC(=O)COC(=O)c3ccncc3)sc2c1	x	62.2*	32.9	0.1	4.8	-15.8
C[C@@H]1CN([C@H](C)CO)C(=O)c2cccc(NC(=O)C3CC3)c2O[C@@H]1CN(C)C	1.5	x	x	x	5.6	-3.2
Cc1ccc(SCC(=O)Nc2ccc3c(c2)C(=O)N(C)C3=O)cc1	17.8	179.4*	-2.4	7.2	-12.4	-6.2
CC12CCC(=O)N1C(C(=O)N1CCN(c3cccc(Cl)c3)CC1)CS2 (centres undefined)	0.9	79.6*	0.3	-3.3	-2.1	-5.9
CCOC(=O)Cn1c2ccc(C)cc2c2nc(C)sc21	4.3	-2.0	0.4	-2.3	1.5	-8.5
O=C(C[C@H]1CC[C@@H]2[C@H](COC[C@@H](O)CN2C(=O)Nc2cccc(Cl)c2)O1)NCc1ccccc1F	-0.5	x	x	x	-5.7	-0.8
COc1cccc(C2(O)CCN(C(=O)C(C)C)CC2)c1	-0.2	60.5*	-0.7	1.6	-3.4	-1.0
CN(C)CCCNc1nc2cc(-c3cncnc3)sc2c(=O)n1C	29.0	x	x	3.7	3.4	6.9
C[C@H](CO)N1C[C@H](C)[C@H](CN(C)Cc2ccncc2)OCCCC[C@H](C)Oc2ccc(NC(=O)Nc3ccc4c(c3)OCO4)cc2C1=O	-1.7	x	x	x	0.4	31.2
O=C(O)c1cccc(S(=O)(=O)Nc2ccc(-c3ccccc3)cc2)c1	1.5	1.2	-0.1	-3.5	1.1	0.6
c1ccc(-c2ccc(C3[C@H]4CNC[C@@H]3N4Cc3cccc(-c4ccncc4)c3)cc2)cc1 (some centres undefined)	x	x	x	x	-2.0	59.2*
CCc1noc(C)c1C(=O)N1CCN(S(=O)(=O)c2cccs2)CC1	-13.1	50.3*	-0.1	-0.1	1.3	-5.8
O=C1c2ccccc2C(=O)N1CCCn1ccnc1	7.6	-0.4	-0.3	-13.8	3.4	-3.5
Cc1ccc2cccc(OCC(=O)N(C)CC(=O)Nc3ccc(F)cc3)c2n1	-3.3	4.4	0.1	4.9	-2.7	-3.3
SMILES	RAD54 inh	CAL PDZ FP-1	CAL PDZ FP-2	PDI turbidity	ERp5 block	RAD52 inh
CCCN(C)C[C@@H]1Oc2ncc(C#Cc3ccc(OC)cc3)cc2C(=O)N([C@H](C)CO)C[C@@H]1C	-3.2	x	x	x	5.9	-30.2
C[C@@H]1CN([C@H](C)CO)C(=O)c2c(c3ccccc3n2C)-c2ccccc2CO[C@@H]1CN(C)S(=O)(=O)c1ccc(Cl)cc1	-1.9	x	x	x	-5.5	12.0
CCc1ccc(N(CC(=O)NC(C)(C)C)C(=O)CNC(=O)c2cccs2)cc1	4.1	-4.1	-3.5	12.7	0.0	-8.4
CN(C)CCCNC1CS(=O)(=O)CC1O (centres undefined)	0.8	-2.0	-1.2	1.3	x	x
O=C(c1cccc(S(=O)(=O)NCc2ccccc2)c1)N1CCCC1	x	85.3*	-1.0	2.7	2.3	-2.1
COCC1CCCN(C(=O)c2ccc3oc(CCCc4ccccc4)nc3c2)C1 (centres undefined)	-10.2	-7.9	-2.0	-5.5	1.0	-14.3
OCCn1c(SCCOc2ccccc2F)nc2ccccc21	9.1	-3.0	-2.2	3.8	x	x
O=C(c1ccccc1)c1ccccc1NC(=O)C1CCCN1Cc1ccccc1 (centres undefined)	x	46.4*	-0.7	-0.2	-12.6	-12.0
COc1ccc(N2CCN(C(=S)NCc3ccc(C)cc3)CC2)cc1	x	31.5*	0.0	1.1	1.9	-21.8
Cc1c(O)c(CN2CCCCC2)cc2c1oc(=O)c1ccccc12	x	-5.3	-2.9	3.5	x	x
C[C@@H]1CN([C@@H](C)CO)C(=O)c2cc(NC(=O)C3CCCCC3)ccc2O[C@H]1CN(C)Cc1ccncc1	5.6	x	x	x	-5.5	2.8
Cc1ccc(C(=O)NC2CCCN(c3ccc(C(F)(F)F)cn3)C2)cn1 (centres undefined)	-2.9	44.9*	0.2	-4.3	8.0	-12.7
C[C@H]1CCCCO[C@H](CN(C)C(=O)Nc2ccc3c(c2)OCO3)[C@@H](C)CN([C@@H](C)CO)C(=O)c2cc(NS(C)(=O)=O)ccc2O1	-7.2	x	x	x	4.2	14.5
CN(C)C=Nc1ncc2c3ccccc3n(CCN(C)C)c2c1C#N	88.1*	-1.4	-0.9	-2.5	x	x
CC(=O)N1CCN(S(=O)(=O)c2cccc(C(=O)OCC(=O)N(Cc3ccccc3)C(C)(C)C)c2)CC1	-3.8	3.5	-0.3	-8.0	2.6	-16.0
O=C([C@@H]1CC=C[C@@H]2CCN(C3CCCCC3)C(=O)[C@@H]21)N1CCN(c2ccccc2)CC1	0.0	-0.3	1.3	-4.0	1.3	1.7
CN(C(=O)COC(=O)c1ccc(Br)c(S(=O)(=O)N2CCOCC2)c1)C1CCCCC1	-9.1	+	12.0	0.1	7.3	-16.3
C[C@@H]1CN([C@H](C)CO)C(=O)c2cccc(NC(=O)Nc3ccc(C(F)(F)F)cc3)c2O[C@@H]1CN(C)C(=O)Nc1cccc2ccccc12	11.4	x	x	x	0.5	16.6
COc1ccc(S(=O)(=O)Nc2ccc3c(c2)C(=O)N([C@@H](C)CO)C[C@H](C)[C@H](CN(C)Cc2ccc(C(=O)Nc4ccccc4N)cc2)O3)cc1	1.1	x	x	x	-3.4	-33.6
CC(=O)N(C)C[C@H]1Oc2cc(C#CCC(C)C)ccc2S(=O)(=O)N([C@@H](C)CO)C[C@@H]1C	2.5	x	x	x	0.5	11.5
COc1ccc(C(=O)C2CCCN(C(=O)c3c4c(nn3C)CCCC4)C2)cc1F (centres undefined)	x	-0.8	-0.5	6.3	5.6	-9.6
N#Cc1ccccc1NC(=O)COC(=O)COc1ccccc1[N+](=O)[O-]	x	35.4*	-0.5	-1.7	3.0	-0.6
O=C(CN1CCN(Cc2ccccc2)CC1)NC(=O)NC1CCCCC1	-8.4	-3.1	-0.3	-4.4	6.0	-6.5
